This note sets out measurements from ChEMBL document CHEMBL3425482, “Structure-guided design and optimization of dipeptidyl inhibitors of norovirus 3CL protease. Structure-activity relationships and biochemical, X-ray crystallographic, cell-based, and in vivo studies” (J Med Chem, 2015).

Assay [1] is described as follows: Inhibition of Norovirus recombinant 3CL protease using Edans-EPDFHLQGPEDLAK-Dabcyl as substrate for 30 mins by fluorometry.
For assay [2], the system named is Norovirus. Kind of assay: Antiviral activity against Norovirus infected in human HG23 cells. The class given is functional, cell-based.
In assay [3] the target is T1, Neutrophil elastase (Homo sapiens) (UniProt P08246).
T1 sequence (whole entry): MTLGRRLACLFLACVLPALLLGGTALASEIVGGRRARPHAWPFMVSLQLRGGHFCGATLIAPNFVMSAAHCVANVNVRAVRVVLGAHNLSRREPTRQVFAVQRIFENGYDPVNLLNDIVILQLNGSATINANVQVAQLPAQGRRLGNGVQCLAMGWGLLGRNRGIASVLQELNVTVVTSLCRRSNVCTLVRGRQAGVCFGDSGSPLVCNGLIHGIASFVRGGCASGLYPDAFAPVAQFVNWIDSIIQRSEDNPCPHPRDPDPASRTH
Put plainly: Inhibition of human neutrophil elastase. Particulars: concentration not given here.

The species named for assay [4] is Homo sapiens. Kind of assay: Inhibition of chymotrypsin (unknown origin). Particulars: concentration not given here.
Assay [5] is filed under the species Bos taurus. Put plainly: Inhibition of bovine trypsin. Particulars: concentration not given here.
Assay [6] concerns the target Prothrombin (Homo sapiens) (UniProt P00734). Kind of assay: Inhibition of human thrombin after 10 mins incubation by chromogenic substrate hydrolysis assay.
Assay [7] concerns the target Coagulation factor X (Homo sapiens) (UniProt P00742). Put plainly: Inhibition of human factor 10a using Pefachrome-tPA substrate. Particulars: concentration not given here.
In assay [8] the target is Plasminogen (Homo sapiens) (UniProt P00747). Put plainly: Inhibition of plasmin (unknown origin). Particulars: concentration not given here.
Chain of Plasminogen (Homo sapiens) (P00747 97-580 limits assumed): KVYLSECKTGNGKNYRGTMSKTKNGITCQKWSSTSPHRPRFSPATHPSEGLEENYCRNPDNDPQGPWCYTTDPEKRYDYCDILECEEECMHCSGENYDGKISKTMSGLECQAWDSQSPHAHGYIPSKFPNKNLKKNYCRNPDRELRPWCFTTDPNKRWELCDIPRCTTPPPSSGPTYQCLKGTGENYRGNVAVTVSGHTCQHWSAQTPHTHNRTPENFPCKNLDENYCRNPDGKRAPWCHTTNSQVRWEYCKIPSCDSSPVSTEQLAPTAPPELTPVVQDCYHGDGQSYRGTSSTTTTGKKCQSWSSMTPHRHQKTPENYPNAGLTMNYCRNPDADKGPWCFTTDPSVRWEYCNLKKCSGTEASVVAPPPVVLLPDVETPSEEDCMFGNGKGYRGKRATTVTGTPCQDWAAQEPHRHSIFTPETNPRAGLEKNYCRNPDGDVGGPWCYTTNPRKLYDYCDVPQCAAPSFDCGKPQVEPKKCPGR
Chain of Plasminogen (Homo sapiens) (P00747 581-810 limits assumed): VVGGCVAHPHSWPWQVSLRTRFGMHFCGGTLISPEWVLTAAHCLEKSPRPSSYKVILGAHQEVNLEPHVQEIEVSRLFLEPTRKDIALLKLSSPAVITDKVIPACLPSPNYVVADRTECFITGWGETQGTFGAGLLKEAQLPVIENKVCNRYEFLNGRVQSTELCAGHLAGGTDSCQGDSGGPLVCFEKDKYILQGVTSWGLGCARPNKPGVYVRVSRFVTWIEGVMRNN
The target of assay [9] is T2, Carboxypeptidase A1 (Homo sapiens) (UniProt P15085).
T2 sequence (whole entry): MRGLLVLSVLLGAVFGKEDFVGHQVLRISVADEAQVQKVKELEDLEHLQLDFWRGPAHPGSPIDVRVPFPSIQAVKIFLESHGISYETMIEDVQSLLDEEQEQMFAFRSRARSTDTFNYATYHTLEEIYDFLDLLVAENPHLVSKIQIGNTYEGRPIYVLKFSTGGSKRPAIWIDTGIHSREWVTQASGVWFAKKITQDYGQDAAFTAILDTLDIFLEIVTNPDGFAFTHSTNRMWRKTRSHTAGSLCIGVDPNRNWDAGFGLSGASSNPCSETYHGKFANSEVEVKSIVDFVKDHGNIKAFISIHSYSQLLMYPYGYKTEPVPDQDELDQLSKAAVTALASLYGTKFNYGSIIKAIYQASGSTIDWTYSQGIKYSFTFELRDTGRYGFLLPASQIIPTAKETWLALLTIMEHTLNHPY
Kind of assay: Inhibition of carboxypeptidase A (unknown origin). Conditions: concentration not given here.

A short description of assay [10]: Antiviral activity against Murine norovirus 1 infected in mouse RAW264.7 cells assessed as inhibition of viral replication. Type of assay: functional, cell-based. The method, boiled down:
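RAW264.7 mouse macrophages were kept in DMEM with 2–5% FBS. Serially diluted compound (DMSO ≤0.5%) was added to confluent monolayers. Cells were infected immediately with MNV-1 at MOI 0.05–0.1 and held 48 h at 37 °C. After freeze-thaw, virus titres were read by TCID50. EC50 came from nonlinear variable-slope regression of inhibition versus log concentration.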

Assay [11] in a line: Antiviral activity against Murine norovirus 1 infected in Balb/c mouse assessed as reduction in viral titers in small intestine at 10 mg/kg, ip twice daily started 4 hrs prior to infection measured after 72 hrs post infection. Conditions: route intraperitoneal.
Assay [12] is described as follows: Antiviral activity against Murine norovirus 1 infected in Balb/c mouse assessed as reduction in viral titers in large intestine at 10 mg/kg, ip twice daily started 4 hrs prior to infection measured after 72 hrs post infection. Particulars: route intraperitoneal.

Chain of Coagulation factor X (Homo sapiens) (P00742 41-179 limits assumed): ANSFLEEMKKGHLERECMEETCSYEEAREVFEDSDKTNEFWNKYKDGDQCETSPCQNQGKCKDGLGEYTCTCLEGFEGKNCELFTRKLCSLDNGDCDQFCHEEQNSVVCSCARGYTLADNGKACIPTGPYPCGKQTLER
Chain of Coagulation factor X (Homo sapiens) (P00742 235-488 limits assumed): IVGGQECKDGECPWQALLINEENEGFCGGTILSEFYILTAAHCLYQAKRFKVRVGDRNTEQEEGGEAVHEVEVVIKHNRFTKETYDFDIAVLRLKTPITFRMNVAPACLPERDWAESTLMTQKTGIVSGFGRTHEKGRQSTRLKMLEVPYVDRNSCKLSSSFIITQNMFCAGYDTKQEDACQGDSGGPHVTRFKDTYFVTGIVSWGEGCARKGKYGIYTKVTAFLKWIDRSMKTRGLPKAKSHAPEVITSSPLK

Turning to `CCOP(=O)(OCC)C(O)[C@H](C[C@@H]1CCNC1=O)NC(=O)[C@H](CC1CCCCC1)NC(=O)OCc1ccccc1F` (stereo not given in full), in [1], the IC50 was over 10000 nM. Also, the EC50 in assay [2] is over 2000 nM.
`O=C[C@H](C[C@@H]1CCNC1=O)NC(=O)[C@H](CC1CCCCC1)NC(=O)OCc1cccc(Br)c1`: the IC50 in assay [1] came out at 300 nM. The EC50 in assay [2] came out at 30 nM. The inhibition in assay [3] stood at 26.5%; in assay [4] it was 0%; in [5], 0%; in [6], 0%; in [7], 0%; in assay [8], 7%. Also, the inhibition in assay [9] amounted to 11.6%.
Take `O=C[C@H](C[C@@H]1CCNC1=O)NC(=O)[C@H](CC1CCCCC1)NC(=O)OCc1cccc(I)c1`: the IC50 in assay [1] turned out to be 350 nM. A half-maximal effect in [2] (EC50) was put at 50 nM.
`O=C[C@H](C[C@@H]1CCNC1=O)NC(=O)[C@H](CC1CCCCC1)NC(=O)OCc1ccccc1Cl`: the IC50 in [1] worked out at 800 nM. Besides, in assay [2], the EC50 was found to be 80 nM.
Taken in the same sequence, the figures for `CC(C)C[C@H](NC(=O)OCc1cccc(Cl)c1)C(=O)N[C@H](C=O)C[C@@H]1CCNC1=O` were 900 nM and 100 nM.
Taken in the same sequence, the figures for `O=C(N[C@@H](CC1CCCCC1)C(=O)N[C@@H](C[C@@H]1CCNC1=O)C(=O)C(=O)NC1CC1)OCc1cccc(Br)c1` were 1500 nM and 200 nM.
Taken in the same sequence, the figures for `CC(C)C[C@H](NC(=O)OCc1ccccc1)C(=O)N[C@@H](C[C@@H]1CCNC1=O)C(=O)C(=O)NC1CC1` were 3400 nM and 1100 nM.
`CC(C)C[C@H](NC(=O)OCc1ccccc1)C(=O)N[C@@H](C[C@@H]1CCNC1=O)C(O)S(=O)(=O)O` (stereo not given in full): the IC50 in assay [1] came out at 800 nM. Moreover, the EC50 in assay [2] turned out to be 300 nM.
The matching figures for `O=C[C@H](C[C@@H]1CCNC1=O)NC(=O)[C@H](CC1CCCCC1)NC(=O)OCc1cccc(F)c1`: 1200 nM and 90 nM.
The matching figures for `O=C(N[C@@H](CC1CCCCC1)C(=O)N[C@@H](C[C@@H]1CCNC1=O)C(=O)C(=O)NC1CC1)OCc1cccc(F)c1`: 3500 nM and 300 nM.
Taken in the same sequence, the figures for `CS(=O)(=O)NC(=O)[C@H](C[C@@H]1CCNC1=O)NC(=O)[C@H](CC1CCCCC1)NC(=O)OCc1cccc(Cl)c1` were over 10000 nM and over 2000 nM.
In the case of `COc1cccc(COC(=O)N[C@@H](CC2CCCCC2)C(=O)N[C@H](C=O)C[C@@H]2CCNC2=O)c1`, the IC50 in assay [1] is 1400 nM. In assay [2], the EC50 came out at 150 nM.
Consider `O=C[C@H](C[C@@H]1CCNC1=O)NC(=O)[C@@H](NC(=O)OCc1cccc(Cl)c1)C1CCCCC1`, for which the IC50 in assay [1] worked out at 5100 nM. In addition, in [2], the midpoint of the response, the EC50, lay at 150 nM.
Take `CCOP(=O)(OCC)C(O)[C@H](C[C@@H]1CCNC1=O)NC(=O)[C@H](CC1CCCCC1)NC(=O)OCc1cccc(Br)c1` (stereo not given in full): in assay [1], the IC50 is 6500 nM. The EC50 in assay [2] stood at 150 nM. Further, the inhibition came out at 63% in assay [3]; 0% in assay [4]; 1% in assay [5]; 0% in assay [6]; 6% in assay [7]; 13% in assay [8]. Moreover, the inhibition in assay [9] worked out at 0%.
Regarding `O=C(N[C@@H](CC1CCCCC1)C(=O)N[C@@H](C[C@@H]1CCNC1=O)C(O)S(=O)(=O)O)OCc1cccc(I)c1` (stereo not given in full), the IC50 in [1] came out at 150 nM. Also, the EC50 in assay [2] stood at 40 nM.
The matching figures for `O=C[C@H](C[C@@H]1CCNC1=O)NC(=O)[C@H](CC1CCCCC1)NC(=O)OCc1ccccc1`: 300 nM and 60 nM.
On to `O=C(N[C@@H](CC1CCCCC1)C(=O)N[C@@H](C[C@@H]1CCNC1=O)C(=O)C(=O)NC1CC1)OCc1cccc(Cl)c1`, for which, in assay [1], the IC50 came out at 250 nM. The EC50 in [2] is 85 nM.
Consider `CCOP(=O)(OCC)C(O)[C@H](C[C@@H]1CCNC1=O)NC(=O)[C@H](CC1CCCCC1)NC(=O)OCc1cccc(Cl)c1` (stereo not given in full), for which, in assay [1], the concentration for half-maximal inhibition (IC50) is over 10000 nM. In assay [2], this molecule registered an EC50 of 60 nM. Also, the inhibition came to 86.5% in assay [3]; 2.4% in assay [4]; 8.8% in assay [5]; 0% in assay [6]; 0% in assay [7]; 15% in assay [8]. For the same molecule, the inhibition in [9] was 14.3%.
For the molecule `O=C[C@H](C[C@@H]1CCNC1=O)NC(=O)[C@H](CC1CCCCC1)NC(=O)OCc1ccc(Cl)cc1`, the IC50 in assay [1] was 710 nM. The molecule also displayed an EC50 in [2] of 80 nM.
As for `CC(C)C[C@H](NC(=O)OCc1cccc(Cl)c1)C(=O)N[C@@H](C[C@@H]1CCNC1=O)C(=O)C(=O)NC1CC1`, the IC50 in assay [1] was 5500 nM. Further, a half-maximal response in [2] (EC50) required 300 nM.
Regarding `O=C(N[C@@H](CC1CCCCC1)C(=O)N[C@@H](C[C@@H]1CCNC1=O)C(O)S(=O)(=O)O)OCc1cccc(Cl)c1` (stereo not given in full), the IC50 in assay [1] amounted to 100 nM. This molecule showed an EC50 in assay [2] of 20 nM.
Take `O=C[C@H](C[C@@H]1CCNC1=O)NC(=O)[C@H](CC1CCCCC1)NC(=O)OCc1cccc(Cl)c1`: in assay [1], the IC50 stood at 100 nM. In addition, the values for the EC50 in [2] and in [10] were 20 nM and 80 nM, respectively. The inhibition in assay [3] stood at 15%; in assay [4], 0%; in assay [5] it was 5%; in assay [6] it was 0%; in [7], 1%; in assay [8], 0%. The inhibition in assay [9] is 12%. Also, the “fold change (FC)” value was determined as 42.12 in [11] and 7.98 in assay [12].
On to `N#Cc1cccc(COC(=O)N[C@@H](CC2CCCCC2)C(=O)N[C@H](C=O)C[C@@H]2CCNC2=O)c1`, for which, in assay [1], the IC50 was over 10000 nM. Besides, a half-maximal effect in assay [2] (EC50) was put at 200 nM.
The matching figures for `CC(C)C[C@H](NC(=O)OCc1ccccc1)C(=O)N[C@H](C=O)C[C@@H]1CCNC1=O`: 600 nM and 200 nM.
The matching figures for `CC(C)(C)OC(=O)Nc1cccc(COC(=O)N[C@@H](CC2CCCCC2)C(=O)N[C@H](C=O)C[C@@H]2CCNC2=O)c1`: 4500 nM and 1500 nM.
The matching figures for `O=C[C@H](C[C@@H]1CCNC1=O)NC(=O)[C@H](CC1CCCCC1)NC(=O)OCc1cccc([N+](=O)[O-])c1`: 600 nM and 150 nM.
Regarding `O=C[C@H](C[C@@H]1CCNC1=O)NC(=O)[C@H](CC1CCCCC1)NC(=O)OCc1ccccc1F`, the IC50 in assay [1] was 900 nM. This molecule also showed an EC50 in assay [2] of 80 nM.
The matching figures for `O=C(N[C@@H](CC1CCCCC1)C(=O)N[C@@H](C[C@@H]1CCNC1=O)C(O)S(=O)(=O)O)OCc1ccccc1` (stereo not given in full): 400 nM and 60 nM.
The matching figures for `CCOP(=O)(OCC)C(O)[C@H](C[C@@H]1CCNC1=O)NC(=O)[C@H](CC1CCCCC1)NC(=O)OCc1ccccc1Cl` (stereo not given in full): over 10000 nM and 200 nM.
On to `O=C(N[C@@H](CC1CCCCC1)C(=O)N[C@@H](C[C@@H]1CCNC1=O)C(O)S(=O)(=O)O)OCc1cccc(Br)c1` (stereo not given in full), for which the IC50 in [1] came out at 150 nM. Further, the EC50 in assay [2] came to 30 nM.
The matching figures for `COc1ccccc1COC(=O)N[C@@H](CC1CCCCC1)C(=O)N[C@H](C=O)C[C@@H]1CCNC1=O`: over 10000 nM and 100 nM.
Taken in the same sequence, the figures for `O=C(N[C@@H](CC1CCCCC1)C(=O)N[C@@H](C[C@@H]1CCNC1=O)C(O)S(=O)(=O)O)OCc1ccccc1Cl` (stereo not given in full) were 700 nM and 70 nM.

One may read the IC50 as the concentration at which inhibition is half-maximal. One may read the EC50 as the concentration at which the effect is half-maximal. Broadly, the inhibition is the percentage by which the read-out fell short of the control.
